Test system: Fibroblast
Experiment: Multiplex assay against human fibroblast
Assay type: toxicity, cell-based
How it was run: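 Imaging took place on a CQ1 microscope at 37°C and 5% CO2 once compound had been added to live cells stained at seeding with Hoechst33342, BioTracker Green Microtubule Cytoskeleton Dye, MitoTracker Red and Annexin V Alexa Fluor 680. CellPathfinder machine-learning gating classed cells as Hoechst high-intensity objects or normal cells, classed normal cells as having healthy, pyknosed or fragmented nuclei, and classed pyknosed cells as mitotic or apoptotic. Tubulin, mitochondrial-mass and membrane-permeability phenotypes are per cents of the healthy-nucleus cells.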

[1] = 12 h, 1 µM, compound concentration 1 uM, replicate 1
[2] = 12 h, 1 µM, compound concentration 1 uM, replicate 2
[3] = 12 h, 10 µM, compound concentration 10 uM, replicate 1
[4] = 12 h, 10 µM, compound concentration 10 uM, replicate 2
[5] = 24 h, 1 µM, compound concentration 1 uM, replicate 1
[6] = 24 h, 1 µM, compound concentration 1 uM, replicate 2
[7] = 24 h, 10 µM, compound concentration 10 uM, replicate 1
[8] = 24 h, 10 µM, compound concentration 10 uM, replicate 2
[9] = 48 h, 1 µM, compound concentration 1 uM, replicate 1
[10] = 48 h, 1 µM, compound concentration 1 uM, replicate 2
[11] = 48 h, 10 µM, compound concentration 10 uM, replicate 1
[12] = 48 h, 10 µM, compound concentration 10 uM, replicate 2

For `CC(C)NC(=O)N1CC[C@H](NC2=Nc3cc(F)ccc3N(CC(F)F)c3ccc(Cl)cc32)C1`, the “Population Apoptotic (%)” value [1] was 68%, the “Population Fragmented Nuclei (%)” value [1] was 27% and the “Population Healthy Nuclei (%)” value [1] was 30%. The “Population Hoechst High Intensity Objects (%)” value [1] was 12%, the “Population Membrane Permeable-Phenotype (%)” value [1] was 4% and the “Population Mitochondria Different-Phenotype (%)” value [1] was 4%. The “Population Mitotic Cells (%)” value [1] was 31%, the “Population Normal (%)” value [1] was 87% and the “Population Pyknosed Nuclei (%)” value [1] was 42%. The “Population Tubulin-Different-Phenotype (%)” value [1] was 14%, the “Total Cell Count” value [1] was 79 and the “Population Apoptotic (%)” value [2] was 33%. The “Population Fragmented Nuclei (%)” value [2] was 5%, the “Population Healthy Nuclei (%)” value [2] was 89% and the “Population Hoechst High Intensity Objects (%)” value [2] was 9%. For the same compound, the “Population Mitochondria Different-Phenotype (%)” value [2] was 18%, the “Population Mitotic Cells (%)” value [2] was 66% and the “Population Normal (%)” value [2] was 90%. For the same compound, the “Population Pyknosed Nuclei (%)” value [2] was 5%, the “Total Cell Count” value [2] was 293 and the “Population Apoptotic (%)” value [3] was 70%. For the same compound, the “Population Fragmented Nuclei (%)” value [3] was 29%, the “Population Healthy Nuclei (%)” value [3] was 40% and the “Population Hoechst High Intensity Objects (%)” value [3] was 13%. The “Population Membrane Permeable-Phenotype (%)” value [3] was 8%, the “Population Mitochondria Different-Phenotype (%)” value [3] was 21% and the “Population Mitotic Cells (%)” value [3] was 29%. For the same compound, the “Population Normal (%)” value [3] was 86%, the “Population Pyknosed Nuclei (%)” value [3] was 29% and the “Population Tubulin-Different-Phenotype (%)” value [3] was 89%. The “Total Cell Count” value [3] was 160, the “Population Apoptotic (%)” value [4] was 0% and the “Population Fragmented Nuclei (%)” value [4] was 6%. The “Population Healthy Nuclei (%)” value [4] was 81%, the “Population Membrane Permeable-Phenotype (%)” value [4] was 13% and the “Population Mitochondria Different-Phenotype (%)” value [4] was 63%. The “Population Mitotic Cells (%)” value [4] was 100%, the “Population Pyknosed Nuclei (%)” value [4] was 11% and the “Population Tubulin-Different-Phenotype (%)” value [4] was 58%. The “Total Cell Count” value [4] was 62, the “Population Apoptotic (%)” value [5] was 62% and the “Population Fragmented Nuclei (%)” value [5] was 21%. For the same compound, the “Population Healthy Nuclei (%)” value [5] was 40%, the “Population Hoechst High Intensity Objects (%)” value [5] was 9% and the “Population Membrane Permeable-Phenotype (%)” value [5] was 25%. For the same compound, the “Population Mitochondria Different-Phenotype (%)” value [5] was 6%, the “Population Mitotic Cells (%)” value [5] was 37% and the “Population Normal (%)” value [5] was 90%. For the same compound, the “Population Pyknosed Nuclei (%)” value [5] was 38%, the “Population Tubulin-Different-Phenotype (%)” value [5] was 22% and the “Total Cell Count” value [5] was 84. The “Population Apoptotic (%)” value [6] was 50%, the “Population Fragmented Nuclei (%)” value [6] was 5% and the “Population Healthy Nuclei (%)” value [6] was 88%. The “Population Hoechst High Intensity Objects (%)” value [6] was 6%, the “Population Membrane Permeable-Phenotype (%)” value [6] was 6% and the “Population Mitochondria Different-Phenotype (%)” value [6] was 19%. For the same compound, the “Population Mitotic Cells (%)” value [6] was 50%, the “Population Normal (%)” value [6] was 93% and the “Population Pyknosed Nuclei (%)” value [6] was 5%. For the same compound, the “Population Tubulin-Different-Phenotype (%)” value [6] was 9%, the “Total Cell Count” value [6] was 281 and the “Population Apoptotic (%)” value [7] was 64%. The “Population Fragmented Nuclei (%)” value [7] was 32%, the “Population Healthy Nuclei (%)” value [7] was 45% and the “Population Hoechst High Intensity Objects (%)” value [7] was 13%. For the same compound, the “Population Membrane Permeable-Phenotype (%)” value [7] was 10%, the “Population Mitochondria Different-Phenotype (%)” value [7] was 46% and the “Population Mitotic Cells (%)” value [7] was 35%. For the same compound, the “Population Normal (%)” value [7] was 86%, the “Population Pyknosed Nuclei (%)” value [7] was 21% and the “Population Tubulin-Different-Phenotype (%)” value [7] was 92%. For the same compound, the “Total Cell Count” value [7] was 163, the “Population Apoptotic (%)” value [8] was 83% and the “Population Fragmented Nuclei (%)” value [8] was 13%. For the same compound, the “Population Healthy Nuclei (%)” value [8] was 73%, the “Population Hoechst High Intensity Objects (%)” value [8] was 10% and the “Population Membrane Permeable-Phenotype (%)” value [8] was 6%. The “Population Mitochondria Different-Phenotype (%)” value [8] was 57%, the “Population Mitotic Cells (%)” value [8] was 16% and the “Population Normal (%)” value [8] was 90%. For the same compound, the “Population Pyknosed Nuclei (%)” value [8] was 13%, the “Population Tubulin-Different-Phenotype (%)” value [8] was 51% and the “Total Cell Count” value [8] was 75. The “Population Apoptotic (%)” value [9] was 52%, the “Population Fragmented Nuclei (%)” value [9] was 17% and the “Population Healthy Nuclei (%)” value [9] was 58%. The “Population Hoechst High Intensity Objects (%)” value [9] was 12%, the “Population Membrane Permeable-Phenotype (%)” value [9] was 23% and the “Population Mitochondria Different-Phenotype (%)” value [9] was 2%. For the same compound, the “Population Mitotic Cells (%)” value [9] was 47%, the “Population Normal (%)” value [9] was 87% and the “Population Pyknosed Nuclei (%)” value [9] was 23%. For the same compound, the “Population Tubulin-Different-Phenotype (%)” value [9] was 20%, the “Total Cell Count” value [9] was 83 and the “Population Apoptotic (%)” value [10] was 33%. The “Population Fragmented Nuclei (%)” value [10] was 37%, the “Population Healthy Nuclei (%)” value [10] was 59% and the “Population Hoechst High Intensity Objects (%)” value [10] was 25%. For the same compound, the “Population Mitochondria Different-Phenotype (%)” value [10] was 3%, the “Population Mitotic Cells (%)” value [10] was 66% and the “Population Normal (%)” value [10] was 74%. The “Population Pyknosed Nuclei (%)” value [10] was 3%, the “Population Tubulin-Different-Phenotype (%)” value [10] was 33% and the “Total Cell Count” value [10] was 126. The “Population Apoptotic (%)” value [11] was 62%, the “Population Fragmented Nuclei (%)” value [11] was 41% and the “Population Healthy Nuclei (%)” value [11] was 48%. For the same compound, the “Population Hoechst High Intensity Objects (%)” value [11] was 20%, the “Population Membrane Permeable-Phenotype (%)” value [11] was 15% and the “Population Mitochondria Different-Phenotype (%)” value [11] was 21%. The “Population Mitotic Cells (%)” value [11] was 37%, the “Population Normal (%)” value [11] was 80% and the “Population Pyknosed Nuclei (%)” value [11] was 10%. For the same compound, the “Population Tubulin-Different-Phenotype (%)” value [11] was 90%, the “Total Cell Count” value [11] was 190 and the “Population Apoptotic (%)” value [12] was 100%. For the same compound, the “Population Fragmented Nuclei (%)” value [12] was 24%, the “Population Healthy Nuclei (%)” value [12] was 74% and the “Population Hoechst High Intensity Objects (%)” value [12] was 7%. The “Population Membrane Permeable-Phenotype (%)” value [12] was 6%, the “Population Mitochondria Different-Phenotype (%)” value [12] was 1% and the “Population Mitotic Cells (%)” value [12] was 0%. For the same compound, the “Population Normal (%)” value [12] was 92%, the “Population Pyknosed Nuclei (%)” value [12] was 1% and the “Population Tubulin-Different-Phenotype (%)” value [12] was 56%. The “Total Cell Count” value [12] was 88.

Source: ChEMBL document CHEMBL4689842, “EUbOPEN Chemogenomics Library wave 1” (2021)
